Laboratory results published in PubChem BioAssay.
The source made the active and inactive calls.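 Rule for the calls, unless noted: active = fluorescence slope higher than the sample average by over 3 SD (cut at about -0.22 in these data, passing the limit was not always enough); inactive = the rest.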

Key:
[1] = inhibitors of TNFa-induced NFkB p65 translocation, primary screen, imaging, HUVEC, MLSMR starter and 10KST1 sets (AID 438;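 active = inhibition above 20% together with a positive visual image hit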;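 note: compound added about 3h40 before a 20 min TNFalpha stimulation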;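 for inhibition: signal is the nuclear over cytoplasmic p65 intensity ratio per well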); details: HUVEC TNFa-induced p65 nuclear translocation; cell count: measured here: nuclei count (cytotoxicity indicator), at 2.08 µM; inhibition: at 2 µM, stronger effect = higher value, 0% TNFa-plus-vehicle, 100% no-TNFa wells
[2] = inhibitors of mutant huntingtin aggregation, primary screen, imaging, exon1htt(103Q)mCFP cells, high-content imaging (AID 483;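 active = visual image review flags a hit and inhibition of aggregation exceeds 20%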;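 note: compound exposure lasted 3 days before fixation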;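 for nuclei count: percent of the per-plate median nuclei count of sample wells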); details: exon1htt(103Q)mCFP cell line, aggregate imaging, at 2 µM; inhibition of aggregation: stronger effect = higher value; nuclei count: measured here: cell count, toxicity
[3] = inhibitors of E-selectin induction by TNFa, primary screen, imaging, HUVEC, immunofluorescence, MLSMR starter and 10KST1 sets (AID 487;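 active = visually confirmed hit in the image check and inhibition above 20%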;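 for inhibition: signal is fraction of cell area covered by stained E-selectin grains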;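 for nuclei count: 100% = median nuclei count of all wells on the same plate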); details: HUVEC TNFalpha-induced E-selectin immunofluorescence imaging, at 2 µM; inhibition: stronger effect = higher value; nuclei count: measured here: cell number, toxicity
[4] = molecular target: Voltage-gated potassium channel subunit beta-2 (Rattus norvegicus) (UniProt P62483); experiment: KvBeta enzyme negative modulators, primary screen, biochemical, NADPH fluorescence (AID 622); details: recombinant KvBeta, 4-cyanobenzaldehyde reduction, at 10 µM, stronger effect = higher value;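 note: slope of raw intensity against log time taken from 70 to 1610 s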
[5] = molecular target: Voltage-gated potassium channel subunit beta-2 (Rattus norvegicus) (UniProt P62483); experiment: KvBeta positive modulators, primary screen, biochemical, NADPH fluorescence (AID 623;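 active = NADPH fluorescence slope more negative than the mean of all samples by about 3 SD, 99.7% confidence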;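 note: fluorescence intensity change per second fitted from 20 to 320 s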); details: Recombinant KvBeta, NADPH fluorescence decrease slope, 10 min; at 10 µM; stronger effect = lower value
[6] = molecular target: Muscarinic acetylcholine receptor M4 (Homo sapiens) (UniProt P08173); experiment: compounds altering M4/GIRK thallium flux, either direction, primary screen, M4 allosteric agonist project, cell-based, HEK293 M4/GIRK, BTC-AM (AID 625;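 active = fluorescence slope after compound addition differing from the mean of all tested samples at 99.7% confidence, mostly higher but some lower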;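 note: thallium influx through GIRK channels coupled to M4 in HEK293 cells with BTC-AM dye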); details: at 10 µM, actives lie on both sides
In short: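 Material: HEK293 cells with M4 receptor and GIRK channels; Times: cells overnight at 37 °C, BTC-AM loading 1 h, reads 2 min total; Technique: kinetic BTC-AM fluorescence sampled at 1 Hz, 10 s pre-addition baseline; Read-out basis: slope over 15–24 s of trace normalized to starting intensity; Controls: carbachol positive, DMSO negative.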

[7] = inhibitors of Sendai virus-induced IRF3 signaling, primary screen, TLR/RLR signaling modifier project, cell-based, Sendai virus stimulus, luciferase, 10K MLSCN set (AID 602276;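 active = inhibition at or above 50% at 10 µM; inactive = inhibition below 50%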;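 note: firefly luciferase from ISG56 promoter only with Renilla not read in this screen; 0% = Sendai virus plus DMSO and 100% = medium plus DMSO without virus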); details: HEK293 RL24 IRF3 luciferase reporter, at 10 µM, stronger effect = higher value
[8] = inhibitors of poly I:C-induced TLR3 signaling, primary screen, cell-based, poly I:C stimulus, luciferase, 10K MLSCN set (AID 602277;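 active = inhibition of the reporter signal at or above 50%; inactive = inhibition below 50%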); details: HEK293-TLR3 RL24 IRF3 luciferase reporter, at 10 µM, stronger effect = higher value

Chain of Muscarinic acetylcholine receptor M4 (Homo sapiens) (P08173 whole entry, looked up): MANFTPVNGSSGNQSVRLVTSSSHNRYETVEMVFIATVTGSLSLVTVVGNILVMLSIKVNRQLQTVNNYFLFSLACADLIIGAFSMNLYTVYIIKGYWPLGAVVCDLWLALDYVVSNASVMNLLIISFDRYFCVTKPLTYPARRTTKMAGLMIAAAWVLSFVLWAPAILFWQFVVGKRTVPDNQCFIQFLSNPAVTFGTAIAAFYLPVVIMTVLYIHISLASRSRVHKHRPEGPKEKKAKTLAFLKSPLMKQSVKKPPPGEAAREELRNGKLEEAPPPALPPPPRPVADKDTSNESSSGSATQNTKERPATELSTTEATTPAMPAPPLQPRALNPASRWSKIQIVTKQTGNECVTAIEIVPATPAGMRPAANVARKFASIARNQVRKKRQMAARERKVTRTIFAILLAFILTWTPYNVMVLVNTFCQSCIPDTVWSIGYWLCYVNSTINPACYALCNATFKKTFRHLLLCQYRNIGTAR
Chain of Voltage-gated potassium channel subunit beta-2 (Rattus norvegicus) (P62483 whole entry, looked up): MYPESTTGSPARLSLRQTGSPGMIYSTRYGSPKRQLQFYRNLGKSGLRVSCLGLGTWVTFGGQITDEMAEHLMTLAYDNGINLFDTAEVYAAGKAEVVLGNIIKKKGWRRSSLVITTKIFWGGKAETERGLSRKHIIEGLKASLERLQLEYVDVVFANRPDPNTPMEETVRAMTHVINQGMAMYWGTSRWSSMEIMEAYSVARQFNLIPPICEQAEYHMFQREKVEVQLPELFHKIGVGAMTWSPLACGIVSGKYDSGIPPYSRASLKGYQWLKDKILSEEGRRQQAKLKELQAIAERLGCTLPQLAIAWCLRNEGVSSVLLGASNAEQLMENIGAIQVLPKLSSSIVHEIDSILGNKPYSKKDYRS

SMILES | cell count [1] | inhibition [1] | inhibition of aggregation [2] | nuclei count [2] [%] | inhibition [3] | nuclei count [3] [%] | fluorescence slope [4] | NADPH fluorescence slope [5] | fluorescence slope [6] | inhibition [7] | inhibition [8]
COc1ccc(CNC(=O)c2cc(-c3ccc(OC)c(OC)c3)on2)cc1 | 383 | -7.2% (inactive) | 2% (inactive) | 104 | 21.5% (inactive) | 110 | -0.206 (inactive) | -1.8e-05 (inactive) | 0.00919 (inactive) | 15.2% (inactive) | -6.13% (inactive)
COc1ccc2c(c1)c1c(n2C(C)=O)C(OC(C)=O)=NCC1 | 904 | -1.4% (inactive) | -12.8% (inactive) | 101 | -98.4% (inactive) | 128 | -0.166 (active) | -2.6e-05 (inactive) | 0.00438 (inactive) | 13.2% (inactive) | -6.44% (inactive)
O=C(NCc1ccco1)c1cc2c(s1)CSC2 | 473 | -4.3% (inactive) | 3.2% (inactive) | 105 | -31.1% (inactive) | 118 | -0.544 (inactive) | 1.9e-05 (inactive) | 0.00557 (inactive) | 9.74% (inactive) | 12.5% (inactive)
COc1ccc(S(=O)(=O)NC2CCCCC2)c(C)c1C | 426 | 8.4% (inactive) | -3% (inactive) | 101 | 65.4% (inactive) | 108 | -0.557 (inactive) | 1.8e-05 (inactive) | 0.00523 (inactive) | 20.3% (inactive) | 26.9% (inactive)
COC(=O)c1[nH]c2cccc(C)c2c1NC(=O)CN1CCCc2ccccc21 | 279 | 6.2% (inactive) | 22.8% (inactive) | 94 | -47.3% (inactive) | 100 | -0.45 (inactive) | 6.4e-05 (inactive) | 0.00793 (inactive) | 2.04% (inactive) | 20% (inactive)
Cc1c(/C(O)=C2/C(=O)C(=O)N(CCN3CCOCC3)C2c2cccs2)cnn1-c1ccccc1 (centres undefined) | 566 | 13.4% (inactive) | -5% (inactive) | 103 | 21.8% (inactive) | 97.7 | -0.502 (inactive) | -0.000209 (inactive) | 0.00361 (inactive) | 2.43% (inactive) | 21.8% (inactive)
Cc1ccc2c(c1)c1c(n2CC(O)Cn2c(C)nc3ccccc32)/C(=N\O)CCC1 (centres undefined) | 459 | 2.7% (inactive) | -25.1% (inactive) | 14.1 | -15.9% (inactive) | 103 | -0.433 (inactive) | 9.2e-05 (inactive) | 0.00656 (inactive) | 7.68% (inactive) | -1.8% (inactive)
Cc1cc(O)c(NC(=O)c2ccc(Br)o2)cc1C | 394 | 5.5% (inactive) | -12.4% (inactive) | 103 | -6.8% (inactive) | 116 | -0.299 (inactive) | -6.1e-05 (inactive) | 0.00583 (inactive) | 8.6% (inactive) | -53.5% (inactive)
O=C(Cn1ccc2ccccc2c1=O)NCCC(=O)N1CCN(C2CCCCC2)CC1 | 510 | -3.8% (inactive) | 10.9% (inactive) | 83.8 | 15.7% (inactive) | 110 | -0.395 (inactive) | 2.2e-05 (inactive) | 0.00596 (inactive) | 9.9% (inactive) | 18.5% (inactive)
O=C(NCc1ccco1)c1cc2n(n1)C(C(F)(F)F)CC(c1ccc(F)cc1)N2 (centres undefined) | 405 | 6.5% (inactive) | -12.7% (inactive) | 109 | 8.6% (inactive) | 103 | -0.557 (inactive) | -7.3e-06 (inactive) | 0.00537 (inactive) | 3.11% (inactive) | 12.1% (inactive)
CCn1c(CCNC(=O)c2ccc(OC)c(OC)c2)nc2ccccc21 | 275 | -8.5% (inactive) | -14.6% (inactive) | 95.7 | 3.1% (inactive) | 88.5 | -0.468 (inactive) | -3.6e-05 (inactive) | 0.00543 (inactive) | 15.9% (inactive) | 6.06% (inactive)
CCOC(=O)C1CCN(C(=O)c2c(-c3c(Cl)cccc3Cl)noc2C)CC1 | 376 | 1.6% (inactive) | 20.9% (inactive) | 94.8 | -89.8% (inactive) | 110 | -0.557 (inactive) | -4.4e-05 (inactive) | 0.00598 (inactive) | 4.89% (inactive) | 12.6% (inactive)
O=C(COC(=O)c1cc(S(=O)(=O)N2CCOCC2)ccc1O)NCC1CCCO1 (centres undefined) | 426 | 9.7% (inactive) | -4.1% (inactive) | 88.7 | -39.1% (inactive) | 113 | -0.345 (inactive) | 5.4e-05 (inactive) | 0.00615 (inactive) | 15.4% (inactive) | 24.6% (inactive)
Cc1nnc(C)n1/N=C/c1cccc(Oc2ccccc2)c1 | 344 | -0.6% (inactive) | 0.1% (inactive) | 102 | -5.9% (inactive) | 106 | -0.462 (inactive) | 1.6e-05 (inactive) | 0.00567 (inactive) | 21.3% (inactive) | 31.8% (inactive)
c1ccc(-c2cc3c(nn2)CCc2nonc2-3)cc1 | 339 | 2.4% (inactive) | 19.1% (inactive) | 100 | -9.2% (inactive) | 111 | -0.543 (inactive) | -0.00017 (inactive) | 0.00417 (inactive) | -15.2% (inactive) | -31.9% (inactive)
c1nnc(NC2=NCCCCC2)s1 | 630 | -18.3% (inactive) | 0.1% (inactive) | 105 | 33.9% (inactive) | 124 | -0.346 (inactive) | -1.1e-05 (inactive) | 0.00597 (inactive) | -16.9% (inactive) | -29.4% (inactive)
CCCCn1nnnc1SCC(=O)Nc1cccc(C)n1 | 554 | -46.9% (inactive) | 9% (inactive) | 112 | -47.5% (inactive) | 107 | -0.329 (inactive) | -3.8e-05 (inactive) | 0.00669 (inactive) | -10.8% (inactive) | -6.38% (inactive)
O=C(NCCO)c1scc2c1OCCO2 | 572 | -12.8% (inactive) | 7.6% (inactive) | 97.2 | -15.2% (inactive) | 104 | -0.327 (inactive) | 6.5e-05 (inactive) | 0.00603 (inactive) | 16.6% (inactive) | 19.5% (inactive)
COC(=O)Nc1ccc(C)cc1NC(=O)OC | 624 | -20.8% (inactive) | -13.1% (inactive) | 98.6 | 16% (inactive) | 86.5 | -0.574 (inactive) | 2.5e-05 (inactive) | 0.00692 (inactive) | -9.05% (inactive) | -6.68% (inactive)
